Experimental data as given in ChEMBL document CHEMBL2163247, “Multitargeted drug development: Discovery and profiling of dihydroxy substituted 1-aza-9-oxafluorenes as lead compounds targeting Alzheimer disease relevant kinases” (Bioorg Med Chem Lett, 2012).
Active and inactive are the calls of the source. The calls are words filed in the database; no cut-off is given here.

Key:
[1] = molecular target: Glycogen synthase kinase-3 beta (Homo sapiens, UniProt P49841); assay: Inhibition of GSK3beta
Procedure, shortened: (§1)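 Ki values were calculated from measured IC50 values of kinase inhibition.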

[2] = molecular target: Cyclin-dependent kinase 2/cyclin E (Homo sapiens, UniProt P24941); assay: Inhibition of CDK2/Cyclin E; format: protein-complex assay; procedure, shortened: as §1
[3] = molecular target: Cyclin-dependent kinase 1/cyclin B1 (Homo sapiens, UniProt P06493); assay: Inhibition of CDK1/Cyclin B; format: protein-complex assay; procedure, shortened: as §1
[4] = Inhibition of CDK4/Cyclin D; procedure, shortened: as §1
[5] = molecular target: Cyclin-dependent kinase 5/CDK5 activator 1 (Homo sapiens, UniProt Q00535); assay: Inhibition of CDK5/p25; format: protein-complex assay; procedure, shortened: as §1
Angiopoietin-1 receptor = Angiopoietin-1 receptor (Homo sapiens, UniProt Q02763); assay: Inhibition of TIE2
[6] = molecular target: T1, Protein kinase C iota type (Homo sapiens, UniProt P41743); assay: Inhibition of PKCiota
T1 sequence (P41743 whole entry): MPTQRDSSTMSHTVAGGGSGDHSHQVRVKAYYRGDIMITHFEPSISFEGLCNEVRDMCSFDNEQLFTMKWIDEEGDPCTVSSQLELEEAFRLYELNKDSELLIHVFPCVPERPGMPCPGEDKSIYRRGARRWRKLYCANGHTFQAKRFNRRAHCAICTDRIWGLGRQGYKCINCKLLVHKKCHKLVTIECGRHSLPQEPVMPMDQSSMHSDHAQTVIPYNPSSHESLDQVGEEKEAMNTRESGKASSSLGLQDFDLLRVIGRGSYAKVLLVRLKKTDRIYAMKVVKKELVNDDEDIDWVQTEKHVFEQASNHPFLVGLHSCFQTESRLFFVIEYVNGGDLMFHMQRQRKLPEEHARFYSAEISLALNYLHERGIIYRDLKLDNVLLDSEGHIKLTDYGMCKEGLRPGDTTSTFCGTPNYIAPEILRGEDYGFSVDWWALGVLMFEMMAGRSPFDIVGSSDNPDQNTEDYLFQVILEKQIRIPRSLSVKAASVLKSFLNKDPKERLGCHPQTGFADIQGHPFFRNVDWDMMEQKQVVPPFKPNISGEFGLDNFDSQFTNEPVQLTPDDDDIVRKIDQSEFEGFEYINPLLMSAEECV

[7] = molecular target: Vascular endothelial growth factor receptor 2 (Homo sapiens, UniProt P35968); assay: Inhibition of VEGFR2
[8] = molecular target: Protein kinase C alpha type (Homo sapiens, UniProt P17252); assay: Inhibition of PKCalpha
CDK6/cyclin D1 = CDK6/cyclin D1 (Homo sapiens, UniProt Q00534); assay: Inhibition of CDK6/Cyclin D1; format: protein-complex assay
Wee1-like protein kinase = Wee1-like protein kinase (Homo sapiens, UniProt P30291); assay: Inhibition of WEE1
[9] = molecular target: T2, Protein kinase C epsilon type (Homo sapiens, UniProt Q02156); assay: Inhibition of PKCepsilon
T2 sequence (Q02156 whole entry): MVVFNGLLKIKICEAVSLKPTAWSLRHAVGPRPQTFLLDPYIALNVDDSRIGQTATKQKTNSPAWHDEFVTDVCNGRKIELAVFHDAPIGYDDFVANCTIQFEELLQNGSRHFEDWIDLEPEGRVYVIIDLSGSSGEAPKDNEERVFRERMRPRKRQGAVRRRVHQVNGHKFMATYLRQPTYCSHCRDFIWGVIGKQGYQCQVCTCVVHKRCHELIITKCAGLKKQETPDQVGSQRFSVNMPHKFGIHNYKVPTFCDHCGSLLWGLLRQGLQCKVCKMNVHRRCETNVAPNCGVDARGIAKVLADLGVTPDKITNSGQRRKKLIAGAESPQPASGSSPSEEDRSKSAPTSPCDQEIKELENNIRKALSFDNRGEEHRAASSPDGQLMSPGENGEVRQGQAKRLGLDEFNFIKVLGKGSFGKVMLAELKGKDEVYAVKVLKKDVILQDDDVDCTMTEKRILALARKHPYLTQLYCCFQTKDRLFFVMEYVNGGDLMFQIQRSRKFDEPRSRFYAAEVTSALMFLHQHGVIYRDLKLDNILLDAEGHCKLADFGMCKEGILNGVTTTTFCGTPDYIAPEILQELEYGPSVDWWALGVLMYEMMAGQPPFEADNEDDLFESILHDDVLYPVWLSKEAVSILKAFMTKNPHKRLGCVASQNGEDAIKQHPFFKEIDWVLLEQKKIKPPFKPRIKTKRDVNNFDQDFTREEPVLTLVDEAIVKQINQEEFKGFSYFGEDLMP

[10] = molecular target: Protein kinase C gamma type (Homo sapiens, UniProt P05129); assay: Inhibition of PKCgamma
N2a [11] = assay: Cytotoxicity against mouse N2A cells up to 90 uM by LDH assay; format: cell-based
Procedure, shortened: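 Membrane integrity in N2A cells was read as extracellular lactate dehydrogenase activity, at compound concentrations up to 90 µM. Absorbance was read at 492 nm 20 min after adding the reagent mixture and compared with compound-free cells.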

[12] = molecular target: Casein kinase I isoform alpha (Homo sapiens, UniProt P48729); assay: Inhibition of Ck1alpha1
[13] = molecular target: Cdk5-Cdk5r1 complex (Mus musculus) (UniProt P49615+P61809); assay: Inhibition of CDK5/p25-mediated Tau S202/T205 phosphorylation in mouse N2A cells at 2.6 to 24 uM after 16 hrs by immunoblot analysis; format: cell-based
Procedure, shortened: (§2)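 Mouse N2A cells stably transfected with a 3-repeat tau construct were grown 24 h in DMEM/HAMs F-12 (pH 7.4), 5% FBS, 2 mM L-glutamine and gentamicin (37 °C, 5% CO2). They were then exposed 16 h to inhibitor diluted from a 25 mM DMSO stock (final DMSO ≤0.4%, also in controls). Lysate proteins were run on 8% SDS–PAGE, blotted to PVDF, and probed for phospho-Ser202/Thr205 tau.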

N2a [14] = assay: Cytotoxicity against mouse N2A cells up to 90 uM by MTT assay; format: cell-based
Procedure, shortened: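 N2A cells were treated at up to 90 µM. MTT was added in triplicate to a final 1 mg/mL for 2 h. Medium was removed, formazan taken up in DMSO plus glycine buffer (0.1 M glycine, pH 10.5, 0.1 M NaCl), and absorbance read at 550 nm. Cells lysed with 1% Triton X-100 set 100% death; untreated cells served as reference.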

[15] = molecular target: Glycogen synthase kinase-3 beta (Mus musculus) (UniProt Q9WV60); assay: Inhibition of GSK3beta-mediated Tau S202/T205 phosphorylation in mouse N2A cells at 2.6 to 24 uM after 16 hrs by immunoblot analysis; format: cell-based; procedure, shortened: as §2
[16] = molecular target: Receptor tyrosine-protein kinase erbB-2 (Homo sapiens, UniProt P04626); assay: Inhibition of ERBB2

Chain of Cyclin-dependent kinase 1/cyclin B1 (P06493 whole entry): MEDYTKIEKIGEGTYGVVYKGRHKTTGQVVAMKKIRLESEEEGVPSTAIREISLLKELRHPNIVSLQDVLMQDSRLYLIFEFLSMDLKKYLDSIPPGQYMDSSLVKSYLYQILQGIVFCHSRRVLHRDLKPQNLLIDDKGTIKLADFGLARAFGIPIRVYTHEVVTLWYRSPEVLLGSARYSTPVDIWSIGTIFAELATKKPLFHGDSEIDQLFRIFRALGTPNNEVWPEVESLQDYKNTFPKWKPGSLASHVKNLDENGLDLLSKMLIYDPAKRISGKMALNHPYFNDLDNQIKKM
Chain of Cyclin-dependent kinase 1/cyclin B1 (P14635 whole entry, further chain): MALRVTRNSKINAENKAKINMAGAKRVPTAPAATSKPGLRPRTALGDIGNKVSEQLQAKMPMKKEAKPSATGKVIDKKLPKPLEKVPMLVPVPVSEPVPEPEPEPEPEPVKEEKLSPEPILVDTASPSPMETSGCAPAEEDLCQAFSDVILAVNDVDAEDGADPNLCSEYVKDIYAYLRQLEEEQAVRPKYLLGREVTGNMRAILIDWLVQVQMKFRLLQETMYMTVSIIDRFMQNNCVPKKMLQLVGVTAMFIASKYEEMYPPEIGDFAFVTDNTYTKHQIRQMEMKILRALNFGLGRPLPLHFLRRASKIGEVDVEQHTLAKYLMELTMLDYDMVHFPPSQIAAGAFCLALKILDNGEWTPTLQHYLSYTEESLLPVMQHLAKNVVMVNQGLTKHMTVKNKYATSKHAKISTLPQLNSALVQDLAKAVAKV
Chain of Cyclin-dependent kinase 5/CDK5 activator 1 (Q00535 whole entry): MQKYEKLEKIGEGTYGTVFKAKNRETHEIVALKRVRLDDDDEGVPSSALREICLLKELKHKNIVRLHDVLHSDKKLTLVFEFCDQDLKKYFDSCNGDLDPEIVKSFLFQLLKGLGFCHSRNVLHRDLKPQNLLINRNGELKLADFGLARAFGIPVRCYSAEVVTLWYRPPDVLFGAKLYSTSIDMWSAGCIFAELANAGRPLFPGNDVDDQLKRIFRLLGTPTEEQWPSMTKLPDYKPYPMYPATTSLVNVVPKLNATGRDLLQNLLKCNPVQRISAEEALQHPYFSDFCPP
Chain of Cyclin-dependent kinase 5/CDK5 activator 1 (Q15078 whole entry, further chain): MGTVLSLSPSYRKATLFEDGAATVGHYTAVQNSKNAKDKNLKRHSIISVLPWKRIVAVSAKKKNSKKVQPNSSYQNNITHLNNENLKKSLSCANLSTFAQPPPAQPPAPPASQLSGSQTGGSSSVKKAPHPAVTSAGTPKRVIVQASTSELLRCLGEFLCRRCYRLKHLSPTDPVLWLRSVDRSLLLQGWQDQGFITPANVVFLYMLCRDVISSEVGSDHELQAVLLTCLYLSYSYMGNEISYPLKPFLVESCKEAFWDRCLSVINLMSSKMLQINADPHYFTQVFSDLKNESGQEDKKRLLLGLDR
Chain of Glycogen synthase kinase-3 beta (P49841 whole entry): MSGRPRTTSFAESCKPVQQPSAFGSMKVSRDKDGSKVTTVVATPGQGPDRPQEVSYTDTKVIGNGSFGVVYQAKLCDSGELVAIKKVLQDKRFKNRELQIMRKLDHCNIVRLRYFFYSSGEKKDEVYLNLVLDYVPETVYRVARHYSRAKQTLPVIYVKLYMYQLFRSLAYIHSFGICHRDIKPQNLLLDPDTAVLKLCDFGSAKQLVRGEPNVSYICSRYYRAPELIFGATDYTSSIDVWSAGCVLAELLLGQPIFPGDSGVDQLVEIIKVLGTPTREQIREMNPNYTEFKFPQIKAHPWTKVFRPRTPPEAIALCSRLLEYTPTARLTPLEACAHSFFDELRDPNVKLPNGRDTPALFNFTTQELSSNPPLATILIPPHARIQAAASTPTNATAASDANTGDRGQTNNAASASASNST
Chain of Wee1-like protein kinase (P30291 whole entry): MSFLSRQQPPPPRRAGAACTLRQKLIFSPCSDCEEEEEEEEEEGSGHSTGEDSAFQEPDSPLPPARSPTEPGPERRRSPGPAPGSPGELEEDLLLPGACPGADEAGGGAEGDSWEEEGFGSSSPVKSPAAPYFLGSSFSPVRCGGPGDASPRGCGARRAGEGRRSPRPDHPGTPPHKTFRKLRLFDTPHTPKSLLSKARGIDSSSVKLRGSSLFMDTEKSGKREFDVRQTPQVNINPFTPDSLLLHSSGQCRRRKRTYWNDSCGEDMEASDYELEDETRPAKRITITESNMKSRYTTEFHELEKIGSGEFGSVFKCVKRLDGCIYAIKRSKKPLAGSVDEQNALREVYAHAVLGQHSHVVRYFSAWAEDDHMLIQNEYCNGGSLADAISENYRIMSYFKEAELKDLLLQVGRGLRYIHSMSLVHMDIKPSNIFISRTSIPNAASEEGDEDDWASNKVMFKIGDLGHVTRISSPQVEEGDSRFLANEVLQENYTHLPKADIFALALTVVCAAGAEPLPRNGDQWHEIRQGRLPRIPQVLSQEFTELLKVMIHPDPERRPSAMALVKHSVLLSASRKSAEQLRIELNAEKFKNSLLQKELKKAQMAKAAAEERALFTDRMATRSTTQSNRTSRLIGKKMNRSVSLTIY
Chain of CDK6/cyclin D1 (P24385 whole entry): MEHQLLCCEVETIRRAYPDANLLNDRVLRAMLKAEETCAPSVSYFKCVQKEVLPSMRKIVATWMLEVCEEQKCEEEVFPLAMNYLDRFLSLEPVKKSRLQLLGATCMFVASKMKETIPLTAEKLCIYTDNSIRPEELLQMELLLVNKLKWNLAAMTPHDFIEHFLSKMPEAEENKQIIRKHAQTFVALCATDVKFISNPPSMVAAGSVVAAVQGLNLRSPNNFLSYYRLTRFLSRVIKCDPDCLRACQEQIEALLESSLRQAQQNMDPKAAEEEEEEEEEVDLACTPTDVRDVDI
Chain of CDK6/cyclin D1 (Q00534 whole entry): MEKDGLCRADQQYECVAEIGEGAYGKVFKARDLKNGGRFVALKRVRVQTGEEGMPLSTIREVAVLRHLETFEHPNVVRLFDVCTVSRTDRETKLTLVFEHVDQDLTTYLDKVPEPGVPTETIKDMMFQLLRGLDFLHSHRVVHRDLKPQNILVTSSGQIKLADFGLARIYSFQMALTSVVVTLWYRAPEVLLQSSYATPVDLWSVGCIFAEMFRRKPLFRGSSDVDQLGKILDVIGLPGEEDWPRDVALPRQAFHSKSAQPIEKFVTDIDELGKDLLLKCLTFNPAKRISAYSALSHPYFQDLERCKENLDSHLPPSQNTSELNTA
Chain of Cdk5-Cdk5r1 complex (Mus musculus) (P49615 whole entry, looked up): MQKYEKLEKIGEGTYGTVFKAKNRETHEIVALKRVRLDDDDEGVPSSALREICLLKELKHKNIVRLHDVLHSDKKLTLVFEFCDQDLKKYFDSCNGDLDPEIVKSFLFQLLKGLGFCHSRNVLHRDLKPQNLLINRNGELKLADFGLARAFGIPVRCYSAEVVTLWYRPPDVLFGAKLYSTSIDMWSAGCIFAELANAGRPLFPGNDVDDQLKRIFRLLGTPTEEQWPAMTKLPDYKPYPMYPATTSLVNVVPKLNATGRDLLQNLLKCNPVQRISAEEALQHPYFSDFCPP
Chain of Cdk5-Cdk5r1 complex (Mus musculus) (P61809 whole entry, looked up): as the sequence (Q15078 whole entry, further chain) above, with V68A, N76S, T79A, G121V, V133I counted along it
Chain of Glycogen synthase kinase-3 beta (Mus musculus) (Q9WV60 whole entry, looked up): as the sequence (P49841 whole entry) above, with T390P, T392A, A400T, T402A counted along it

Row | SMILES | Ki [1] [µM] | Ki [2] [µM] | Ki [3] [µM] | Ki [4] [µM] | Ki [5] [µM] | other results
1 | COc1cnc2oc3ccc(O)cc3c2c1-c1ccccc1 | 14.8 | 24 | 5.3 | 93.6 | > 1000 | –
2 | COc1ccc2oc3ncc(OC)c(-c4ccccc4)c3c2c1 | > 1000 | > 1000 | > 1000 | > 1000 | > 1000 | –
3 | COc1ccc2oc3ncc(O)c(-c4ccccc4)c3c2c1 | > 1000 | > 1000 | > 1000 | 144 | > 1000 | –
4 | Cc1cc2oc3ncc(OCc4ccccc4)c(-c4ccccc4)c3c2cc1O | 5.8 | – | 1.3 | – | 25.3 | –

More lines, in order of falling Ki [1], values ahead:

Row | Ki [1] [µM] | Ki [2] [µM] | Ki [3] [µM] | Ki [4] [µM] | Ki [5] [µM] | SMILES | other results
5 | 5.8 | 6.4 | 2.3 | 36.6 | > 1000 | Oc1ccc2oc3ncc(OCc4ccccc4)c(-c4ccccc4)c3c2c1 | –
6 | 1.6 | – | 0.09 | – | 2.1 | Oc1cc2c(oc3ncc(OCc4ccccc4)c(-c4ccccc4)c32)c2ccccc12 | –
7 | 0.02 | > 1000 | > 1000 | > 1000 | 26.1 | COc1ccc2oc3ncc(OCc4ccccc4)c(-c4ccccc4)c3c2c1 | –
8 | 0.02 | 0.6 | 0.01 | 18.5 | 0.11 | Oc1ccc2oc3ncc(O)c(-c4ccccc4)c3c2c1 | Ki (Angiopoietin-1 receptor): > 1 mM; Ki [6]: > 1 mM; Ki [7]: > 1 mM; Ki [8]: > 1 mM; Ki (CDK6/cyclin D1): 773 µM; Ki (Wee1-like protein kinase): > 1 mM; Ki [9]: > 1 mM; Ki [10]: > 1 mM; Activity (N2a [11]): Non-toxic; Ki [12]: > 1 mM; inhibition [13]: Active; Activity (N2a [14]): Non-toxic; inhibition [15]: Active; Ki [16]: > 1 mM
9 | 0.01 | – | 0.7 | – | 0.07 | Oc1cnc2oc3c4ccccc4c(O)cc3c2c1-c1ccccc1 | –
